From ChEMBL document CHEMBL1629457 (J Med Chem, 2010)
Bridge positions count the residues as written; N and C are the ends. Peptide text beside a SMILES is read from it.

Legend:
Oxytocin receptor [1] = biological target: T1, Oxytocin receptor (Homo sapiens, UniProt P30559); experiment: Activity at oxytocin receptor expressed in COS1 cells assessed as IP-one generation by HTRF assay; format: cell-based, COS-1
T1 sequence (P30559 whole entry): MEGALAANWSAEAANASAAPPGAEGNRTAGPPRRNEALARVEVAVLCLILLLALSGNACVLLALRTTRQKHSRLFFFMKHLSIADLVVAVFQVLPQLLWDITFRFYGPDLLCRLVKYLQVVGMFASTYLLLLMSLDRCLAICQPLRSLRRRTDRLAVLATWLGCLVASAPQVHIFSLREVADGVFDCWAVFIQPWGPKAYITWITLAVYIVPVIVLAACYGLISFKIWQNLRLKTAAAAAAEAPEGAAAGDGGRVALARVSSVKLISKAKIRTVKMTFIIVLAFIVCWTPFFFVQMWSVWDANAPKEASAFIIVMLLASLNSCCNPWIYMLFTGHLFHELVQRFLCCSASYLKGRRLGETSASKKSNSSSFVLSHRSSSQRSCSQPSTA
Summary of the method: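 Human OTR transiently transfected into COS-1 cells (Lipofectamine2000, DNA ratio 2); assayed 48 h post-transfection. Cells stimulated with increasing compound concentrations in HEPES buffer containing 50 mM LiCl, pH 7.4, 1 h at 37 °C, 5% CO2. Lysed with HTRF reagents (Eu cryptate anti-IP-one antibody, d2-IP-one), 1 h room temperature. Read 665/590 nm after 340 nm excitation. EC50; triplicates, n = 3-6.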

Oxytocin receptor [2] = biological target: T1, Oxytocin receptor; experiment: Displacement of [3H]OT from oxytocin receptor expressed in COS1 cells; format: cell-based, COS-1
Summary of the method: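 Membranes from COS-1 cells transiently transfected with OTR, harvested 48 h post-transfection; 5 μg protein per well. Incubated with 2 nM [3H]OT and competitor (10 pM to 10 μM) on scintillation proximity beads in buffer with 0.1% BSA. Shaken 1 h at room temperature, then scintillation counted.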

[3] = Half life in […] by LC/MS and RP-HPLC method; format: ADME, cell-free, Serum; conditions: human
Summary of the method: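 Human plasma pre-warmed 30 min at 37 °C. Peptide (0.3 mM stock in 0.1 M phosphate, pH 7.2) added at 50 μL per 300 μL plasma, then incubated at 37 °C. Samples taken at 1, 2, 3, 4, 12, 24 and 48 h and quenched in ACN/NaCl/TFA extraction buffer. Analysed by RP-HPLC and LC-MS. Half-life from a one-phase decay fit, n = 3-6.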

SMILES | EC50 (Oxytocin receptor [1]) [nM] | Ki (Oxytocin receptor [2]) [nM] | half-life [3] [min]
CC[C@H](C)[C@@H]1NC(=O)[C@H](Cc2ccc(O)cc2)NC(=O)[C@@H](N)CS[Se]C[C@@H](C(=O)N2CCC[C@H]2C(=O)N[C@@H](CC(C)C)NCC(N)=O)NC(=O)[C@H](CC(N)=O)NC(=O)[C@H](CCC(N)=O)NC1=O | 154 | 0.72 | 
CC[C@H](C)[C@@H]1NC(=O)[C@H](Cc2ccc(O)cc2)NC(=O)[C@@H](N)C[Te][Te]C[C@@H](C(=O)N2CCC[C@H]2C(=O)N[C@@H](CC(C)C)NCC(N)=O)NC(=O)[C@H](CC(N)=O)NC(=O)[C@H](CCC(N)=O)NC1=O | 27.3 | 7.6 | 1450
CC[C@H](C)[C@@H]1NC(=O)[C@H](Cc2ccc(O)cc2)NC(=O)[C@@H]2CSSC[C@H](NC(=O)[C@H](CC(N)=O)NC(=O)[C@H](CCC(N)=O)NC1=O)C(=O)N1CCC[C@H]1C(=O)N[C@@H](CC(C)C)C(=O)NCC(=O)N2 | > 100000 | 1400 | > 2880
CC[C@@H](C)[C@H]1NC(=O)[C@@H](CCC(N)=O)NC(=O)[C@@H](CC(N)=O)NC(=O)[C@H](NC(=O)[C@H]2CCCN2C(=O)[C@@H](CC(C)C)NC(=O)CN)CSSC[C@H](C(=O)O)NC(=O)[C@@H](Cc2ccc(O)cc2)NC1=O | > 100000 | > 100000 | 330
CC[C@H](C)[C@@H]1NC(=O)[C@H](Cc2ccc(O)cc2)NC(=O)[C@@H]2CSSC[C@H](NC(=O)[C@H](CC(N)=O)NC(=O)[C@H](CCC(N)=O)NC1=O)C(=O)N1CCC[C@H]1C(=O)N[C@@H](CC(C)C)C(=O)NCC(=O)N[C@@H](C)C(=O)NCC(=O)N[C@@H](C)C(=O)NCC(=O)N[C@@H](C)C(=O)NCC(=O)N2 (cyclo(AGAGAGCYIQNCPLG); disulfide 7-12) | > 100000 | > 100000 | > 2880
CC[C@H](C)[C@@H]1NC(=O)[C@H](Cc2ccc(O)cc2)NC(=O)[C@@H](N)CSSC[C@@H](C(=O)N2CCC[C@H]2C(=O)N[C@@H](CC(C)C)C(=O)NCC(N)=O)NC(=O)[C@H](CC(N)=O)NC(=O)[C@H](CCC(N)=O)NC1=O [OXYTOCIN] |  |  | 696
NC(=O)CC[C@@H]1NC(=O)[C@H](Cc2ccccc2)NC(=O)[C@H](Cc2ccc(O)cc2)NC(=O)[C@@H](N)CSSC[C@@H](C(=O)N2CCC[C@H]2C(=O)N[C@@H](CCCN=C(N)N)C(=O)NCC(N)=O)NC(=O)[C@H](CC(N)=O)NC1=O [VASOPRESSIN] |  |  | 102
